An excerpt weighted towards active compounds, which were near 0.58% of everything screened.
TNF necrop inh = blocks TNF-alpha induced death of Jurkat FADD-/- cells; actives 0.068% (n = 220,000); activation (protection from cell death), % at 10 µM; Jurkat FADD-/- TNF necroptosis rescue, ATP luminescence, 24 h; 0 = TNF only, 100 = no-TNF cells; AID 463075;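 active means activation, meaning protection from cell death, of at least 50% relative to plate controls; inactive means activation below 50%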;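 further: necroptosis triggered by 40 ng/mL TNF-alpha added together with compound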
Rad51 HR inh = blocks human Rad51 in homologous recombination; Q06609; hRad51 DNA strand exchange, fluorescence dequenching; inhibition, % at 10 µM; actives 0.085% (n = 200,000); AID 1385;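 active means inhibition above 40% at the single screening dose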;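 further: 0% = DMSO control wells and 100% = blanks with heterologous ssDNA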
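material = hRad51 filaments on single-stranded DNA | timing = filaments 15 min 37 °C, then compound 30 min | signal = FRET fluorescence dequenching, excitation 485 nm, emission 520 nm | benchmarks = control wells and blank wells on each plate | evaluation = percent inhibition relative to plate controls and blanks | compound = 10 µM final, single point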
Pf gametocyte = kills late stage P. falciparum gametocytes | AID 743093 | actives 0.065% (n = 150,000) | inhibition, % at 10.9 µM | P. falciparum stage V gametocytes, ATP luminescence, 24 h;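 active means inhibition above the mean plus 3 SD of compounds within the control limits, set per campaign, cut at about 38% in these data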;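 further: 0% = DMSO wells and 100% = medium only without gametocytes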
Mdm2 ligase inh = Mdm2 E3 ligase (human) inhibition. cell-based MDM2 ubiquitination luciferase reporter, 2 h; 0 = plate control, 100 = twice control, blank-subtracted. actives 0.11% (n = 210,000). signal enhancement, % at 5 µM. AID 1230. Q00987;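 active means signal enhancement of 30% or more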;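 further: luminescence tracks abundance of the self-degrading MDM2-luciferase fusion protein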
Target sequence (Q00987 whole entry, looked up, the tested form may be a part): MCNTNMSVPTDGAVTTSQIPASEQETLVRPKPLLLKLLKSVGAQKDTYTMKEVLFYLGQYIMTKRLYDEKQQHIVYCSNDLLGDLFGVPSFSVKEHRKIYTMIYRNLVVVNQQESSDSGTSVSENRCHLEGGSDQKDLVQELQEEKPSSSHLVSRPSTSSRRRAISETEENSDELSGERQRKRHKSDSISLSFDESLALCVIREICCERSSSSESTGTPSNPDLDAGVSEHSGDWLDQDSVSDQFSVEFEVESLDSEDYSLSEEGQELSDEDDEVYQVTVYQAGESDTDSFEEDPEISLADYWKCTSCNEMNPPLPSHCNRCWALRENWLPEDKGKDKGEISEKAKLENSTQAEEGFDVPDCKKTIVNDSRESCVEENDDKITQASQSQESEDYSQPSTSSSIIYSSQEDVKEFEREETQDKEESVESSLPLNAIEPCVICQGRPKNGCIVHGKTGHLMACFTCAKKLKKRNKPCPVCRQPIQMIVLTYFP
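System: stable MDM2–luciferase fusion reporter cells / Input: 2000 cells seeded into each well / Schedule: 4 h settle plus 2 h compound, 37 °C / Compound: single-point 5 µM / Buffer or medium: cells held in DMEM / Benchmarks: control and blank well means / Evaluation: percent signal gain over controls, blank-subtracted / Measured by: luciferase luminescence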
L929 necroptosis = L929 zVAD cell death inhibition | actives 0.38% (n = 220,000) | AID 1377 | L929 zVAD necroptosis rescue, ATP luminescence, 24 h; with zVAD 60 µM | viability rescue, % at 10 µM;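 active means activation, scaled between plate controls, above about 75%, limit read from the data; inactive means activation under that limit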;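 further: 0% = zVAD with DMSO and 100% = DMSO alone without zVAD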
zVAD necrop conf = confirmed blocker of zVAD induced death in L929 cells; actives 16% (n = 760); L929 zVAD-induced necroptosis rescue, ATP luminescence, 24 h; activation (protection from necroptosis), % at 10 µM; shares compounds with L929 necroptosis; AID 463117;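 active means mean protection from necroptosis of at least 50% over duplicate tests; inactive means mean protection below 50%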;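 further: 0% = cells with zVAD alone and 100% = vehicle cells without zVAD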
Starred values were filed as active, the others as inactive; / = not tested or not shown.

SMILES | TNF necrop inh | Rad51 HR inh | Pf gametocyte | Mdm2 ligase inh | L929 necroptosis | zVAD necrop conf
CN(C)S(=O)(=O)c1cccc(NC(=O)CCSc2ccc(Cl)cc2)c1 | -2.9 | / | -8.7 | 2.3 | 76.7* | 41.6
COc1cccc(N2CCN(C(=O)C3CCN(S(=O)(=O)c4cccs4)CC3)CC2)c1 | -1.0 | 4.2 | / | -7.4 | 3.6 | /
Cc1ccc(N=c2oc3cc(O)ccc3cc2C(N)=O)cc1 | -11.1 | -3.9 | -5.2 | -14.6 | 78.6* | 37.7
Cc1nc(-c2ccccc2)sc1C1(C)CC(c2ccc(OC(F)(F)F)cc2)=NO1 (stereo not given) | 1.2 | 2.4 | 4.3 | 11.4 | 1.3 | /
CCc1nnc(NS(=O)(=O)c2ccc(NC(=O)Nc3ccc(OC)cc3)cc2)s1 | / | / | 10.9 | / | / | /
O=C(N/N=C1\CCCc2c1[nH]c1ccc(Cl)cc21)c1ccncc1 | / | / | -1.4 | / | / | /
Cc1ccc(-c2nc(Nc3ccccc3)n[nH]2)cc1 | 12.0 | 5.2 | / | -44.0 | 77.0* | 77.1*
CCn1c(=O)c(-c2nc3ccccc3[nH]2)c(O)c2ccccc21 | -0.7 | -1.0 | / | -6.5 | 80.5* | 1.4
O=C(CCN1C(=O)c2ccc([N+](=O)[O-])cc2C1=O)Nc1ccccc1C(=O)O | 1.1 | / | -16.6 | -11.4 | 0.6 | /
O=c1cc(-c2ccc(O)c(-c3c(O)cc(O)c4c(=O)cc(-c5ccc(O)cc5)oc34)c2)oc2cc(O)cc(O)c12 | 1.7 | 3.1 | 17.8 | / | 6.5 | /
Cc1cc(C)cc(NC(=O)Nc2ccc(N3CCCCC3)cc2)c1 | 2.1 | -6.7 | -2.9 | -9.9 | 77.5* | 34.3
CC1=NN(c2ccccc2)C(=O)/C1=C\C=C\c1ccccc1 | -26.7 | 10.8 | -14.0 | 16.5 | 3.9 | /
Nc1cc(C(=O)OCC(=O)NC(c2ccccc2)c2ccccc2)ccc1Cl | -0.9 | 1.4 | -10.6 | 10.7 | 85.0* | 35.6
O=C(N/N=C\c1cccc(Cl)c1)c1n[nH]c2c1CCCC2 | 6.3 | 5.1 | 3.0 | -20.1 | 82.6* | 27.5
C/C(=N\OCc1ccccc1C#N)c1cc2ccccc2o1 | 0.5 | -0.7 | -8.0 | 0.5 | 0.1 | /
O=C(c1ccc([N+](=O)[O-])cc1)n1nc(-c2ccccc2)nc1NCc1ccccc1 | -1.2 | / | / | -9.1 | 47.6 | /
O=C(CC1SC(N2CCOCC2)=NC1=O)Nc1cc([N+](=O)[O-])ccc1Cl (stereo not given) | -1.6 | 0.8 | 16.7 | -6.9 | 3.1 | /
O=C(NCCc1ccccc1)c1n[nH]c2ccccc12 | 4.2 | / | / | -27.3 | 4.5 | /
CN(Cc1ccccc1)C(=O)c1ccc(NC(=O)Cc2cccc(NC(=O)C3CCCN(C(=O)C4CCC4)C3)c2)cc1 (stereo not given) | / | / | -1.1 | / | / | /
O=C(Nc1ccc(N2CCCCC2)cc1)C(Cl)c1ccccc1 (stereo not given) | 12.7 | 2.1 | / | -32.1 | 76.8* | 6.6
O=C(COc1cccc(NC(=O)c2cccs2)c1)c1ccc(F)cc1 | 5.9 | 2.8 | 13.7 | -17.6 | 3.6 | /
COc1ccccc1NC(=O)Nc1ccc(Cc2ccncc2)cc1 | 3.8 | / | -22.9 | -8.5 | 77.9* | 38.1
CN=C1S/C(=C\c2cn(CC(=O)OC)c3ccccc23)C(=O)N1C | 0.7 | -14.6 | -3.3 | -31.1 | 75.4* | -0.2
Cc1cc(C(=O)N/N=C/C=C/c2ccccc2)n[nH]1 | 24.9 | 14.9 | 15.2 | -11.4 | 31.1 | /
c1ccc(Nc2nc(N3CCCCC3)nc(N3CCNCC3)n2)cc1 | -1.7 | -1.9 | / | -9.6 | 77.3* | 2.0
SMILES | TNF necrop inh | Rad51 HR inh | Pf gametocyte | Mdm2 ligase inh | L929 necroptosis | zVAD necrop conf
CN1CCN(CCCNC(=O)c2cc3c(=O)n(C)c4ccccc4c3s2)CC1 | 2.1 | 3.1 | / | -13.9 | 77.0* | 23.8
CCCC(=O)n1nc(-c2cccnc2)nc1NCc1ccccc1 | 2.1 | 5.8 | -10.2 | 13.8 | 79.1* | 1.2
O=C(O)c1cc(-c2ccc(/C=N/N3C(=O)C4C5C=CC(CC5)C4C3=O)o2)ccc1Cl (stereo not given) | 0.3 | -0.5 | / | -11.2 | 4.7 | /
CC(C)(C)c1csc(N/N=C/c2cccnc2)n1 | -0.1 | 6.7 | -22.3 | -0.4 | 77.0* | 6.0
O=C(Nc1ccc(N2CCCC2)cc1)C(c1ccccc1)c1ccccc1 | 2.3 | -4.5 | / | -7.1 | -0.1 | /
CC(C)c1ccc(-n2cnn(-c3ncccc3[N+](=O)[O-])c2=O)cc1 | 2.1 | 5.8 | / | -43.7 | 77.8* | 0.6
